For 7 molecules, Ki results are on record in ChEMBL document CHEMBL1157805, “Virtual screening, selection and development of a benzindolone structural scaffold for inhibition of lumazine synthase” (Bioorg Med Chem, 2010).

Structures are written as SMILES.

The target in experiment [1] is T1, 6,7-dimethyl-8-ribityllumazine synthase (Mycobacterium tuberculosis, UniProt P9WHE9). Nature of the experiment: Inhibition of Mycobacterium tuberculosis recombinant lumazine synthase at enzyme-inhibitor complex state after 30 mins by fluorescence assay. In a few lines: (§1)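 Recombinant M. tuberculosis lumazine synthase (2 μM) in 100 mM Tris-HCl pH 7.0, 100 mM NaCl, 5 mM DTT, 2% DMSO. Dihydroxybutanone phosphate was fixed at 100 μM, pyrimidinedione substrate varied 3–100 μM, and inhibitor 0–200 μM. Reactions were started with the pyrimidinedione substrate. Lumazine formation was read at 408 nm for 30 min at 27 °C. Velocity–substrate data were fitted by nonlinear regression to alternative inhibition models.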
T1 sequence (P9WHE9 whole entry): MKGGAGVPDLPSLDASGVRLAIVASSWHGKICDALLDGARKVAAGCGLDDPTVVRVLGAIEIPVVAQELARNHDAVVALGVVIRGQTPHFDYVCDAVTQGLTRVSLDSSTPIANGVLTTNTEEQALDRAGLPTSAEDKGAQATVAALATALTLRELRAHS

The nature of experiment [2]: Inhibition of Mycobacterium tuberculosis recombinant riboflavin synthase at […] state after 30 mins by fluorescence assay. A digest of the protocol:
(§2)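 Recombinant M. tuberculosis riboflavin synthase (1 μM) in 100 mM Tris-HCl pH 7.0, 100 mM NaCl, 5 mM DTT, 2% DMSO. 6,7-Dimethyl-8-ribityllumazine substrate was varied 3–60 μM and inhibitor 0–200 μM. Reactions were started with substrate. Riboflavin formation was monitored at 470 nm for 30 min at 27 °C. Velocity–substrate data for all inhibitor levels were fitted by nonlinear regression to alternative inhibition models.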

Experiment [3] has as its target T1, 6,7-dimethyl-8-ribityllumazine synthase. Nature of the experiment: Inhibition of Mycobacterium tuberculosis recombinant lumazine synthase at enzyme-substrate-inhibitor complex state after 30 mins by fluorescence assay. In a few lines:
as §1

A short description of experiment [4]: Inhibition of Mycobacterium tuberculosis recombinant riboflavin synthase at enzyme-substrate-inhibitor complex state after 30 mins by fluorescence assay. A digest of the protocol:
as §2

As a reminder, the Ki is a dissociation constant, usually derived from enzyme kinetics or from competition with a known ligand. For `CCOC(=O)C(=O)Nc1c(Cl)[nH]c(=O)[nH]c1=O`, the Ki in experiment [1] amounted to 832 µM.
For `O=C1Nc2ccc(S(=O)(=O)NCCCCCCOP(=O)(O)O)c3cccc1c23`, the Ki in experiment [2] was 9.8 µM; in experiment [3], 723 µM; in experiment [4], 898 µM.
For the molecule `O=C1Nc2ccc(S(=O)(=O)NCCOP(=O)(O)O)c3cccc1c23`, the inhibitory constant (Ki) in experiment [1] is 260 µM.
For `O=C1Nc2ccc(S(=O)(=O)NCCCCC(F)(F)P(=O)(O)O)c3cccc1c23`, the Ki in experiment [2] was 4.1 µM; in experiment [1], 832 µM; in experiment [3] it was 518 µM; in experiment [4], > 1000 µM.
As for `O=C1Nc2ccc(S(=O)(=O)NCCCOP(=O)(O)O)c3cccc1c23`, the Ki in experiment [1] amounted to 99 µM.
On the same count and under the same terms, with `O=C1Nc2ccc(S(=O)(=O)NCCCCOP(=O)(O)O)c3cccc1c23` the figure was 38 µM.
Turning to `O=C(O)CNS(=O)(=O)c1ccc2c3c(cccc13)C(=O)N2`, in experiment [1], the inhibition constant (Ki) worked out at 70 µM.
